Test results published in ChEMBL document CHEMBL4011643, “Triaryl Benzimidazoles as a New Class of Antibacterial Agents against Resistant Pathogenic Microorganisms” (J Med Chem, 2017).
≈ marks a conversion by molar mass, not a printed value.

What was measured:
Enterococcus faecium = assay: Antibacterial activity against vancomycin-resistant Enterococcus faecium NCTC 12204 after 20 hrs by broth microdilution method; format: functional; settings: NCTC 12204, 20 h
In short: (§1)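 Broth microdilution in Tryptic Soy Broth; growth read as OD600 after 20 h. MIC taken as the lowest drug concentration giving OD600 below 0.1. Run in triplicate.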

Staphylococcus aureus [1] = assay: Antibacterial activity against methicillin-resistant Staphylococcus aureus MRSA252 after 20 hrs by broth microdilution method; format: functional; settings: MRSA252, 20 h; in short: as §1
Enterococcus faecalis [2] = assay: Antibacterial activity against vancomycin-sensitive Enterococcus faecalis NCTC 775 after 20 hrs by broth microdilution method; format: functional; settings: NCTC 775, 20 h
In short: (§2)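 Broth microdilution in Tryptic Soy Broth, done in triplicate. Growth was read as OD600 after 20 h. MIC is the lowest drug concentration giving OD600 below 0.1.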

[3] = Cytotoxicity against human HeLa cells assessed as cell viability at 25 uM after 24 hrs by MTT assay; format: cell-based; settings: read-out: Activity
In short: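 HeLa cells, 10000 per well, were grown at 37 °C in 5% CO2 and allowed to settle for 24 h. Compound was then added in triplicate for 24 h of continuous exposure. Viability was read by MTT colorimetry, with absorbance at 570 nm.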

Staphylococcus aureus [4] = assay: Antibacterial activity against methicillin-resistant Staphylococcus aureus EMRSA-15 after 20 hrs by broth microdilution method; format: functional; settings: EMRSA-15, 20 h; in short: as §1
Staphylococcus aureus [5] = assay: Antibacterial activity against methicillin-sensitive Staphylococcus aureus ATCC 9144 after 20 hrs by broth microdilution method; format: functional; settings: ATCC 9144, 20 h; in short: as §2
Enterococcus faecalis [6] = assay: Antibacterial activity against vancomycin-resistant Enterococcus faecalis NCTC 12201 after 20 hrs by broth microdilution method; format: functional; settings: NCTC 12201, 20 h; in short: as §1
[7] = Stabilization of FAM/TAMRA-labeled AT-rich DNA duplex (unknown origin) assessed as change in melting temperature at 5 uM by FRET-based assay
In short: (§3)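 FRET melting of a FAM/TAMRA-labelled AT-rich oligonucleotide, 400 nM working solution in 50 mM potassium, 50 mM cacodylate, pH 7.4. DNA was annealed at 85 °C for 6 min, then held at 25 °C for 5 h, and mixed 1:1 with sample. Fluorescence was read every 0.5 °C from 30 to 100 °C, with a 30 s hold per step. ΔTm is measured against the blank, in triplicate.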

[8] = Stabilization of FAM/TAMRA-labeled AT-rich DNA duplex (unknown origin) assessed as change in melting temperature at 1 uM by FRET-based assay; in short: as §3

Row | SMILES | MIC (Enterococcus faecium) [µg/mL] | MIC (Staphylococcus aureus [1]) [µg/mL] | MIC (Enterococcus faecalis [2]) [µg/mL] | viability at 24 h, 25 µM [3] [%] | MIC (Staphylococcus aureus [4]) [µg/mL] | MIC (Staphylococcus aureus [5]) [µg/mL] | MIC (Enterococcus faecalis [6]) [µg/mL] | deltaTm [7] [°C] | deltaTm [8] [°C]
1 | Cc1nc2cc(C(=O)NCCCN(C)C)ccc2n1-c1ccc(-c2cccc(NC(=O)c3ccc4nc(CCCN(C)C)[nH]c4c3)c2)cn1 | 64 (≈ 97.3 µM) | > 128 | > 128 | 39 | > 128 | > 128 | 32 to 64 (≈ 48.6 to 97.3 µM) | – | –
2 | Cc1nc2ccc(-c3cccc(-c4ccc(-n5c(C)nc6cc(C(=O)NCCCN(C)C)ccc65)nc4)c3)cc2[nH]1 | 64 (≈ 118 µM) | > 128 | 64 (≈ 118 µM) | 62 | > 128 | > 128 | 64 (≈ 118 µM) | – | –
3 | COC(=O)c1ccc2c(c1)nc(C)n2-c1ccc(-c2cccc(NC(=O)c3ccc4nc(C)[nH]c4c3)c2)cn1 | – | – | – | – | > 32 | – | > 32 | – | –
4 | Cn1cc(NC(=O)c2cc(NC(=O)CN=C(N)N)cn2C)cc1C(=O)NCCC(=N)N [NETROPSIN] | – | – | – | – | – | – | – | 22.2 | 16.5
